In all, about 300,000 compounds went through this assay and about 4,400 (1.5%) were called active. The full list was thinned out, with actives kept by preference. A number with no mark means an inactive call.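 How the source made its calls: active means mean inhibition across valid replicates above about 55% (limit read from the data); inconclusive means mean below that limit but half or more replicates reach it; inactive means mean below it, under half of replicates reach it.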
experiment: Trypanosoma cruzi replication blockers in host cells – luminescence, NIH3T3 host cells, primary screen (AID 1885);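 further: signal also drops with host cell toxicity which is not excluded here; 0% = plate median of DMSO wells and 100% = zero luminescence signal; higher percent means less beta-gal luminescence so fewer parasites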; details: T. cruzi beta-gal in NIH3T3, luminescence, 90 h; hits give high values; concentration not given here
Procedure, shortened: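 compound dosing = single 50 nL compound addition per well in DMSO | material = NIH/3T3 host cells with β-galactosidase reporter T. cruzi | input = 5,000 host fibroblasts per well | timing = ≥90 h infection period, 3 h prior cell attachment | read-out basis = percent inhibition of parasite-derived β-gal signal | detection = GalScreen β-gal luminescence, detergent lysis, 60 min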

| SMILES | inhibition |
| --- | --- |
| Cc1ccc(NC(=O)CSc2cccc3cccnc23)c(C)c1 | 26.2% |
| CCCNC(=O)CCc1c(C)nc2c(c(C)nn2-c2ccc(C)cc2)c1C | 63.7% (active) |
| CCOc1cc(NC(=O)Nc2ccccc2)c(OCC)cc1NC(=O)CC | -28.4% |
| Cc1ccccc1NC(=O)C(C)OC(=O)CCC(=O)N(CC(C)C)c1c(N)n(CC(C)C)c(=O)[nH]c1=O (stereo unspecified) | 0.843% |
| CC(C)(C)SCCNC(=O)c1cccc([N+](=O)[O-])c1 | -5.13% |
| Cc1ccccc1Nc1nc(-c2cccnc2)cs1 | 20.2% |
| COc1cccc(N=c2oc3c(C)ncc(CO)c3cc2C(N)=O)c1 | 13.3% |
| Cc1noc(C)c1CSCC(=O)Nc1ccc(Br)cc1Cl | 1.67% |
| CCCCCCc1ccc(O)cc1O | 63.7% (active) |
| COC(=O)C1=C(C)Nc2ncnn2C1c1cccnc1 (stereo unspecified) | 17.7% |
| O=C(NCc1ccccc1)C1=C[C@H](C2CC2)C[C@H](OCc2ccc(CO)cc2)O1 | 15% |
| CC(OC(=O)c1ccc(S(=O)(=O)N2CCOCC2)cc1)c1ccccc1 (stereo unspecified) | 1.58% |
| CN(C)CCCN(C(=O)c1ccc(S(=O)(=O)N2CCCCCC2)cc1)c1nc2ccc(Br)cc2s1 | 23.2% |
| COc1ccc2sc(N(CCCN(C)C)C(=O)c3ccc(S(=O)(=O)N(C)C4CCCCC4)cc3)nc2c1 | 61% (active) |
| COc1cccc(C(=O)Nc2cc3c(cc2Br)OCCCO3)c1 | 11.1% |
| CN1CCN(NC(=O)c2ccc(S(=O)(=O)N3CCCCCC3)cc2)CC1 | 68.3% (active) |
| CCOc1cnc(C(=O)NNC(=O)c2ccccc2Br)o1 | -24% |
| Cc1cccc(NC(=O)Nc2nnc(-c3ccccc3)o2)c1 | -4.53% |
| Cc1ccc(S(=O)(=O)NCCC(=O)NNC(=O)C2COc3ccccc3O2)cc1 (stereo unspecified) | 1.4% |
| COc1ccc(C[C@H]2CN3C(=NC[C@H]3C)N2CCNC(=O)CCC2CCCCC2)cc1 | -4.54% |
| N/C(=N\OC(=O)COc1ccc([N+](=O)[O-])cc1)c1ccc(Br)cc1 | -1.86% |
| CN1CCN(c2ccc(S(=O)(=O)N3CCCCC3)cc2NC(=O)Cc2ccccc2F)CC1 | 45.1% |
| O=c1[nH]c(CN2CCOCC2)nc2cc(Cl)ccc12 | -13.1% |

| SMILES | inhibition |
| --- | --- |
| O=C(c1ccc2nc(N3CCOCC3)sc2c1)N1CCN(c2ccc(Cl)cc2)CC1 | 2.47% |
| CCCCCCCN=C(C)c1ccccc1O | 2.33% |
| CC1(C)Cc2c(C#N)c(SCc3nc4ccccc4[nH]3)nc(N3CCOCC3)c2CO1 | 23.1% |
| Cc1nc(N2CCOCC2)c2c(C)c(C(=O)Nc3ccc(C(F)(F)F)cc3)sc2n1 | 68% (active) |
| Cc1cc(C(=O)N/N=C/c2cc([N+](=O)[O-])cc(C)c2O)n[nH]1 | -40.2% |
| CN1C2CCC1CC(NC(=O)c1ccc([N+](=O)[O-])cc1)C2 (stereo unspecified) | 8.42% |
| Cc1cc(C)c(S(=O)(=O)n2cc(C(C)C(N)C(=O)O)c3ccccc32)c(C)c1 (stereo unspecified) | -6.09% |
| Cc1ccc(-c2c(C)n([O-])c3c([n+]2=O)CCC3)cc1 | -4.48% |
| O=C(Nc1ncc([N+](=O)[O-])s1)C1COc2ccccc2O1 (stereo unspecified) | -1.76% |
| CCOc1ccc(-c2cc(C(=O)N/N=C/c3ccc(O)cc3)c3ccccc3n2)cc1 | 18.7% |
| Cc1occc1C(=O)N/N=C/c1ccc(-c2cccc([N+](=O)[O-])c2)o1 | 67.8% (active) |
| COc1ccc(/C=C/C(=O)NC(=S)NN2CCCCC2c2cccnc2)cc1 (stereo unspecified) | 42.1% |
| COCCn1nnnc1C(c1cc2ccc(OC)cc2[nH]c1=O)N1CCc2ccccc2C1 (stereo unspecified) | -9.17% |
| COc1ccccc1N(CC(=O)N/N=C(\C)c1ccccc1O)S(=O)(=O)c1ccc(C)cc1 | 65.9% (active) |
| COc1cccc(COC(=O)C2CCN(S(=O)(=O)c3cccs3)CC2)c1OC | 0.844% |
| Fc1ccc(CNCc2ccc(Br)cc2)cc1 | -7.54% |
| NC(=O)c1ccccc1NC(=O)c1ccccc1F | -8.84% |
| Oc1ccc2ccccc2c1N=Nc1nccs1 | 71.1% (active) |
| N#CCc1c(C#N)c(N)nc(N2CCCC2)c1C#N | 8.26% |
| COCCCNC(=O)/C=C/c1ccc(OCc2c(F)cccc2Cl)cc1 | 19% |
| CC1(C)S[C@@H]2[C@H](N=CN3CCCCCC3)C(=O)N2[C@H]1C(=O)O | 4.45% |
| COc1ccccc1/C=N/Nc1nc(C)c(C(C)=O)s1 | 6.16% |
| O=C(Cc1ccc(F)cc1)NC1CCCC1 | -10.7% |

| SMILES | inhibition |
| --- | --- |
| CCN(CC)P(=O)(Nc1ccc(SC(F)F)cc1)c1ccc(N(C)C)cc1NC(=O)c1ccco1 (stereo unspecified) | 68.4% (active) |
| COc1cccc(N(CC(=O)NC2CCCCCC2)S(=O)(=O)c2ccccc2)c1 | 21.4% |
| CCOc1ccc(NC(=O)CCC(=O)NNC(=O)NC2CCCCC2)cc1 | 8.19% |
| CCCn1nc(C(=O)NNC(=O)CSCC(=O)Nc2cc(C)on2)c2ccccc2c1=O | -11.5% |
| CN(C)CCOc1ccc(Cl)cc1C(C)(C)C | 57.6% (active) |
| O=C(/C=C/c1ccc(OCc2c(F)cccc2Cl)cc1)N1CCOCC1 | 16.6% |
| Cc1nc(Nc2ccc3c(c2)OCCO3)c2nnn(Cc3ccccc3Cl)c2n1 | 54.7% (active) |
| O=C(N1CCCC1)C12CC3CC(C1)CC(C(=O)N1CCCC1)(C3)C2 | -14.8% |
| C/[N+]([O-])=C\c1ccc([N+](=O)[O-])o1 | 67% (active) |
| COC(=O)c1ccccc1NC(=S)NC(=O)c1ccccc1F | -19.3% |
| Cc1c(NC(=O)C(C)OC(=O)c2c3c(nc4ccccc24)CCC(C)C3)c(=O)n(-c2ccccc2)n1C (stereo unspecified) | -9.27% |
| COC(=O)[C@]1(C)N[C@H](c2ccc(-c3ccc(Cl)c(Cl)c3)cc2)[C@@H]2C(=O)N(C)C(=O)[C@@H]21 | -12.4% |
| NC(=O)Cc1nc2scc(-c3ccc(Cl)cc3)c2c(=O)[nH]1 | -9.75% |
| Cn1c(CCc2ccccc2)nnc1SCC(N)=O | -8.67% |
| COc1ccc(NC(=O)N2CCCC(C(=O)Nc3ccccc3OC)C2)cc1 (stereo unspecified) | -10.9% |
| C=CCOc1cccc(C2C(C(=O)c3ccc(C)o3)=C(O)C(=O)N2c2nnc(C)s2)c1 (stereo unspecified) | 5.31% |
| COc1ccc(C(O)(C2CCCCC2)C(CN2CCCC2)c2ccccc2)cc1 (stereo unspecified) | 2.61% |
| COc1ccc(-c2nc(CS(=O)(=O)CC(=O)NCc3cccc(Br)c3)c(C)o2)cc1 | -6.3% |
| CC(C)C(c1nnnn1C1CCCCC1)N1CCN(C(=O)c2ccco2)CC1 (stereo unspecified) | -11.6% |
| COc1cc(/C=N/NC(=O)CNC(=O)c2ccncc2)ccc1OC(C)=O | -4.41% |
| Cc1cc(OCCCCOc2ccc(C#N)cc2)ccc1[N+](=O)[O-] | 19.5% |
| CCCCCCCCCCOC(=O)Cn1c(COc2ccc(C)cc2)[n+](C)c2ccccc21 | 46.2% |
| COc1ccc(C(=O)NCC(=O)N/N=C/c2ccc([N+](=O)[O-])s2)cc1OC | 64.6% (active) |

| SMILES | inhibition |
| --- | --- |
| CN(CC(=O)Nc1cccc(F)c1)C(=O)C1CC(=O)N(CCc2ccccc2)C1 (stereo unspecified) | -2.73% |
| COc1cc2c(cc1OC)C(C(=O)NCc1ccco1)C1c3ccccc3CCN1C2=O (stereo unspecified) | 7.27% |
| COc1cc(NS(=O)(=O)c2ccc3ccccc3c2)c2ncccc2c1 | 76.5% (active) |
| CNC(=O)c1ccc(NC(=O)c2cccc(C(F)(F)F)c2)cc1 | -8.58% |
| FC(F)(F)c1cccc(-c2nc(COc3ccc(Cl)cc3Cl)no2)c1 | 1.05% |
| COC(=O)C(C(=O)Nc1cccc(Cl)c1C)C1CCCC1 (stereo unspecified) | -20.2% |
| CN(C1CCS(=O)(=O)C1)S(=O)(=O)c1ccc2ccccc2c1 (stereo unspecified) | -3.79% |
| CCC(C)(C)n1nnnc1C(c1cccs1)N1CCN(c2nc3ccccc3s2)CC1 (stereo unspecified) | 66.6% (active) |
| COc1cc(/C=C2\CCCc3c2nc2ccccc2c3C(=O)O)cc(Cl)c1O | 6.47% |
| COc1ccc(C(=O)NCC(c2ccco2)N2CCc3ccccc32)cc1OC (stereo unspecified) | 5.94% |
| Cc1cc(C)n(S(=O)(=O)c2cccc([N+](=O)[O-])c2)n1 | 19.3% |
| COc1ccc(NC(=O)c2cc(-c3ccc(C)o3)nc3ccccc23)cc1 | 14.8% |
| COc1cc2ccccc2cc1C(=O)Nc1ccncc1 | 6.55% |
| O=C(NCc1cccnc1)c1cc(S(=O)(=O)N2CCOCC2)c(Cl)cc1Cl | 3.92% |
| COc1cccc(NC(=S)NCc2ccccn2)c1 | 4.96% |
| CCN1C(=O)[C@@H]2[C@@H](c3ccc(-c4ccc(OC)cc4)c(OC)c3)N3CCC[C@@]3(C(=O)OC)[C@@H]2C1=O | -10.1% |
| Cc1c(C(=O)N2CCCC2)c(S(=O)(=O)NCC(C)c2ccccc2)c(C)n1C (stereo unspecified) | -5.32% |
| Cc1cc(Nc2ccc(Br)cc2)nc2ccccc12 | 32.6% |
| Cc1c(NC(=O)C(C)Oc2cccc(Cl)c2)c(=O)n(-c2ccccc2)n1C (stereo unspecified) | -6.21% |
| CCOC(=O)/C(=C\c1ccc([N+](=O)[O-])cc1)C(=O)c1cc(C(C)=O)c(Nc2ccccc2)s1 | 55.8% (active) |
| CCc1ccc2nc(N(CCCN(C)C)C(=O)c3ccc4c(c3)OCCO4)sc2c1 | 55.2% (active) |
| COC(=O)C1(C)NC(c2ccc(F)cc2)C2C(=O)N(c3ccccc3)C(=O)C21 (stereo unspecified) | -17.7% |

From PubChem BioAssay AID1885 (Broad Institute, 2009)
